Measurements from ChEMBL document CHEMBL1149190, “Generation of new protein kinase inhibitors utilizing cytochrome p450 mutant enzymes for indigoid synthesis” (J Med Chem, 2004).
pIC50: −log10 of the molar value.

How the values were obtained:
[1] = target: T1, Glycogen synthase kinase-3 (Homo sapiens, UniProt P49840+P49841); experiment: (§1) Residual porcine GSK-3-alpha/beta kinase activity with L240C/N297Q mutant cytochrome P450 2A6 extract; format: protein assay; design: concentration or dose not given beside the values; conditions: Sus scrofa; target entry is the homologue from another species
Outline: (§2)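 E. coli expressing the P450 2A6 variant plus reductase were grown 42 h at 30 °C with the indole added. DMSO extract (0.3 µL) was tested on axin-purified porcine GSK-3α/β with GS-1 peptide in buffer A, 15 µM [γ-33P]ATP, 30 °C. Residual activity given as % of a DMSO control. Means of duplicates.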

[2] = target: T2, Cyclin-dependent kinase 5/CDK5 activator 1 (Homo sapiens) (UniProt Q00535+Q15078); experiment: Residual Cyclin-dependent kinase 5-p35nck5a activity with L240C/N297Q mutant cytochrome P450 2A6 extract; format: protein-complex assay
Outline: (§3)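 The indole was fed to E. coli expressing the P450 2A6 variant with NADPH-P450 reductase, grown 42 h at 30 °C. Extract in DMSO (0.3 µL) was added to the CDK5/p25 histone H1 assay: buffer C, 15 µM [γ-33P]ATP, 30 °C. Residual activity given as % of a DMSO-only control. Means of duplicates.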

[3] = target: T1, Glycogen synthase kinase-3; experiment: Inhibition of porcine GSK-3-alpha/beta kinase; format: protein assay, Sus scrofa; conditions: target entry is the homologue from another species
Outline: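 Porcine brain GSK-3α/β, purified on immobilized axin and diluted 1/100 in 1 mg/mL BSA with 10 mM DTT. Substrate GS-1 phosphopeptide in buffer A (Tris-HCl pH 7.5, MgCl2, EGTA, DTT, heparin) with 15 µM [γ-33P]ATP, 30 min at 30 °C. Read by P81 filter binding and scintillation counting. Duplicates; IC50 as % of control activity.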

[4] = target: Cyclin-dependent kinase 5/CDK5 activator 1 (Homo sapiens, UniProt Q00535); experiment: Inhibition of Cyclin-dependent kinase 5-p35nck5a; format: protein-complex assay
Outline: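 Recombinant CDK5 and p25 (truncated p35), each expressed in E. coli as a GST fusion and glutathione-agarose purified, mixed in equal amounts. Read by P81 filter capture and scintillation counting. Expressed as % of uninhibited activity. Duplicates; IC50 determined.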

[5] = target: Cyclin-dependent kinase 1/cyclin B (Marthasterias glacialis); experiment: Inhibition of Cyclin-dependent kinase 1-cyclin B of M-phase Marthasterias glacialis oocytes
[6] = target: T1, Glycogen synthase kinase-3; experiment: Residual porcine GSK-3-alpha/beta kinase activity with wild-type cytochrome P450 2A6 extract; format: protein assay; conditions: Sus scrofa, target entry is the homologue from another species; outline: as §2
[7] = target: T2, Cyclin-dependent kinase 5/CDK5 activator 1 (Homo sapiens); experiment: Residual Cyclin-dependent kinase 5-p35nck5a activity with wild-type cytochrome P450 2A6 extract; format: protein-complex assay; outline: as §3
[8] = target: T1, Glycogen synthase kinase-3; experiment: (§4) Residual porcine GSK-3-alpha/beta kinase activity with L240C mutant cytochrome P450 2A6 extract; format: protein assay; conditions: Sus scrofa; target entry is the homologue from another species; outline: as §2
[9] = target: T1, Glycogen synthase kinase-3; experiment: as §1; format: protein assay; conditions: Sus scrofa; target entry is the homologue from another species; outline: as §2
[10] = target: T2, Cyclin-dependent kinase 5/CDK5 activator 1 (Homo sapiens); experiment: Residual Cyclin-dependent kinase 5-p35nck5a activity with L240C-mutant cytochrome P450 2A6 extract; format: protein-complex assay
[11] = target: T1, Glycogen synthase kinase-3; experiment: as §4; format: protein assay; conditions: Sus scrofa; target entry is the homologue from another species; remark: listed apart in the source
Outline: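 GSK-3α/β from porcine brain, purified on immobilized axin and diluted 1/100, assayed in buffer A with GS-1 peptide substrate and 15 µM [γ-33P]ATP for 30 min at 30 °C. Phosphate incorporation read on P81 filters by scintillation counting. Bacterial extract in DMSO added; residual activity given as % of DMSO control, mean of duplicates.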

Sequence of Cyclin-dependent kinase 5/CDK5 activator 1 (Q00535 whole entry, the tested form may be a part): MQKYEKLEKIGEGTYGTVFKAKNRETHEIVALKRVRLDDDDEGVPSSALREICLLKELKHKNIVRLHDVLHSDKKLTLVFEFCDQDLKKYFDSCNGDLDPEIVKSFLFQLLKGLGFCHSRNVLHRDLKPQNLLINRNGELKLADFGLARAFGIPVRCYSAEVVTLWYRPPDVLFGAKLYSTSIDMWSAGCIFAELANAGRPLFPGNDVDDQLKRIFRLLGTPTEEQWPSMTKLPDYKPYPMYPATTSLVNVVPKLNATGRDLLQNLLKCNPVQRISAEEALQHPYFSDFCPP
Sequence of Cyclin-dependent kinase 5/CDK5 activator 1 (Q15078 whole entry, further chain, the tested form may be a part): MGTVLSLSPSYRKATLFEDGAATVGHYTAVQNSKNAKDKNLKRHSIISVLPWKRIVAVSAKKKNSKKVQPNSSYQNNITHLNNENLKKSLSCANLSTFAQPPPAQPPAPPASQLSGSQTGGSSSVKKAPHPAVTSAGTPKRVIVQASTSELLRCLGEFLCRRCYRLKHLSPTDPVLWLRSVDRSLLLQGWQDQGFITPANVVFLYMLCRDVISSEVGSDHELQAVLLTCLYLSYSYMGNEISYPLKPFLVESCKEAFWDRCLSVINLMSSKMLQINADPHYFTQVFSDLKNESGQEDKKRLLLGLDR
T2 sequence (Q00535 whole entry): as the sequence (Q00535 whole entry, the tested form may be a part) above
T2 sequence (Q15078 99-307 partner limits assumed): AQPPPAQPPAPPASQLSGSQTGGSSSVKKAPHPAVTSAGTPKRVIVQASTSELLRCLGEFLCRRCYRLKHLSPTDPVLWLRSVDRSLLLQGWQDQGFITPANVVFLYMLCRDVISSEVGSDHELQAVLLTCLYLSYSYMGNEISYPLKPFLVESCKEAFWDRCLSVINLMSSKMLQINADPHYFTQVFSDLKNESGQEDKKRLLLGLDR
T1 sequence (P49840 whole entry, looked up): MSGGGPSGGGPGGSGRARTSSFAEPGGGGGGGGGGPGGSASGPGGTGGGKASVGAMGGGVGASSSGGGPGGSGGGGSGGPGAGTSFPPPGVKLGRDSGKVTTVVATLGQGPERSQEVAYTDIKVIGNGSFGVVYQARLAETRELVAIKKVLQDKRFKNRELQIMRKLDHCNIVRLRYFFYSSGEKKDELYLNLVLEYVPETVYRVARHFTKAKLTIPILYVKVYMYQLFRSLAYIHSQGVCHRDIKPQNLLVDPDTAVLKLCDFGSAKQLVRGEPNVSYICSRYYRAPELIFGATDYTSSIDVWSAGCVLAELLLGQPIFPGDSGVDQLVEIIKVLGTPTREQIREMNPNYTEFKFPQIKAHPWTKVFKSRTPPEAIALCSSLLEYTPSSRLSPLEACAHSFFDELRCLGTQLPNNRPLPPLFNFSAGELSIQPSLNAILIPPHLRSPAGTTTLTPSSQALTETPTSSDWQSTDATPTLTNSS
T1 sequence (P49841 whole entry, looked up): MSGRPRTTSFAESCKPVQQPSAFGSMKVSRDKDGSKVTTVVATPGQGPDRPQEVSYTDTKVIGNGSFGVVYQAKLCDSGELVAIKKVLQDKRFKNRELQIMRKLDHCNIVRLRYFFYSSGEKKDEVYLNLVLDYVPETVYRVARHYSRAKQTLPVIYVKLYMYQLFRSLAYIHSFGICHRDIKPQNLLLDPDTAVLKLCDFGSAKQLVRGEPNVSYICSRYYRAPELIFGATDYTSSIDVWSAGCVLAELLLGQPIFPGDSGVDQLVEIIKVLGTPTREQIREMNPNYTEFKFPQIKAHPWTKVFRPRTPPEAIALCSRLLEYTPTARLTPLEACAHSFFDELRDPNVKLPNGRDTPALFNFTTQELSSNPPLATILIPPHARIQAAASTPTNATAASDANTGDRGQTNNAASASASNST

Row | residual activity [1] [%] | residual activity [2] [%] | IC50 [3] [nM] | pIC50 [4] | Compound | further results
1 | 71 | 99 |  |  | COC(=O)c1ccc2[nH]ccc2c1 | 
2 |  |  | 2500 |  | O=C1Nc2ccccc2/C1=C1/Nc2ccccc2C1=O [INDIRUBIN] | 
3 |  |  | > 100000 | < 4.00 | O=C1/C(=C2\Nc3ccccc3C2=O)Nc2ccccc21 [INDIGO] | 
4 |  |  | 200 | 6.10 | COc1ccc2c(c1)C(=O)C(c1c(O)[nH]c3ccc(OC)cc13)=N2 | pIC50 [5]: 6.40
5 | 42 | 73 |  |  | Nc1ccc2[nH]ccc2c1 | 
6 | 87 | 97 |  |  | Fc1ccc2cc[nH]c2c1 | 
7 |  |  | 800 | 5.92 | COc1ccc2[nH]c(O)c(C3=Nc4ccccc4C3=O)c2c1 | pIC50 [5]: 5.82
8 |  | 107 |  |  | O=[N+]([O-])c1ccc2cc[nH]c2c1 | residual activity ([6]; in the assay text read “cytochrome P450 2A6 L240C/N297Q mutant” for “wild-type cytochrome P450 2A6”): 63%
9 |  |  | 6000 | 4.59 | COc1ccc2c(c1)C(=O)C(c1[nH]c3ccc(OC)cc3c1O)=N2 | pIC50 [5]: 5.92
10 | 62 | 80 |  |  | COc1cc2cc[nH]c2cc1OC | 
11 | 15 | 19 |  |  | Cc1ccc2[nH]ccc2c1 | residual activity [6]: 45%; residual activity [7]: 89%
12 |  |  | > 100000 | < 4.00 | COc1ccc2c(c1)C(=O)C(c1[nH]c3ccccc3c1O)=N2 | pIC50 [5]: < 4.00
13 |  |  | 550 | 5.72 | Cc1ccc2c(c1)C(=O)C(c1c(O)[nH]c3ccccc13)=N2 | 
14 |  |  | 800 | 5.30 | Cc1ccc2[nH]c(O)c(C3=Nc4ccccc4C3=O)c2c1 | 
15 | 76 | 81 |  |  | c1ccc2[nH]ccc2c1 | residual activity [6]: 68%; residual activity [7]: 78%
16 |  | 56 |  |  | Brc1ccc2[nH]ccc2c1 | residual activity [8]: 22%; residual activity [9]: 25%; residual activity [10]: 44%
17 | 59 | 90 |  |  | Cc1cccc2cc[nH]c12 | 
18 |  | 82 |  |  | Clc1cccc2cc[nH]c12 | residual activity [9]: 110%
19 | 89 | 103 |  |  | c1cnc2[nH]ccc2c1 | 
20 |  |  | 600 | 5.92 | COc1ccc2c(c1)C(=O)C(c1c(O)[nH]c3ccccc13)=N2 | pIC50 [5]: 5.68

Row | Compound | residual activity [1] [%] | residual activity [2] [%] | IC50 [3] [nM] | pIC50 [4] | further results
21 | COc1ccc2[nH]ccc2c1 | 3 | 3 |  |  | residual activity [10]: 87%; residual activity [11]: 55%
